What all share (format): functional
Experiment [1] deals with Mus musculus. Briefly: Minimum inhibitory concentration of the subcutaneously administered compound evaluated against Staphylococcus aureus HT-17 strain in mice (SC).
Experiment [2] relates to Mus musculus. Kind of experiment: Minimum inhibitory concentration of the subcutaneously administered compound evaluated against […] PW3 strain in mice (SC).
The test system of experiment [3] is Mus musculus. Briefly: Minimum inhibitory concentration of the subcutaneously administered compound evaluated against Staphylococcus aureus GO3 strain in mice (SC).
For experiment [4], the system named is Mus musculus. Briefly: Protective dose of orally administered compound against intraperitoneally-induced septicaemia model ( vancomycin resistant Enterococci faecium D3HM3 strain) in murine. The following applies: po, read-out: PD50. The method, boiled down:
(§1)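 PD50 was measured in a murine septicaemia model, with infection induced intraperitoneally with the named Gram-positive strain. Test compound was given orally and the PD50 was calculated by the probit method.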

Experiment [5] deals with Mus musculus. Briefly: Protective dose of orally administered compound against intraperitoneally-induced septicaemia model ( vancomycin resistant Enterococci faecium D3HM4 strain) in murine. The following applies: po, read-out: PD50. The method, boiled down:
as §1

Experiment [6] deals with Mus musculus. Kind of experiment: Protective dose of orally administered compound against intraperitoneally-induced septicaemia model ( vancomycin resistant Enterococci faecium D3HT12 strain) in murine. The conditions noted are these: po, read-out: PD50. The method, boiled down: as §1
Experiment [7] concerns Mus musculus. Briefly: Protective dose of orally administered compound against intraperitoneally-induced septicaemia model (Enterococci faecium D3HT7 strain) in murine. The following applies: po, read-out: PD50.
Experiment [8] relates to Mus musculus. Briefly: Protective dose of subcutaneously administered compound against intraperitoneally-induced septicaemia model (Staphylococcus aureus GO3) in murine. The conditions noted are these: sc, read-out: PD50. The method, boiled down:
(§2)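 Murine septicaemia was induced by intraperitoneal infection, and the compound was given subcutaneously. PD50 was derived by probit analysis.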

The test system of experiment [9] is Mus musculus. Briefly: Protective dose of subcutaneously administered compound against intraperitoneally-induced septicaemia model (Staphylococcus aureus HT-17) in murine. The following applies: sc, read-out: PD50. The method, boiled down:
as §2

In experiment [10] the test system is Mus musculus. Briefly: Protective dose of subcutaneously administered compound against intraperitoneally-induced septicaemia model ([…] PW3 strain) in murine. The following applies: sc, read-out: PD50. The method, boiled down: as §2
The subject of experiment [11] is Mus musculus. Briefly: Protective dose of orally administered compound against intraperitoneally-induced septicaemia model (Enterococci faecalis D2HT6 strain) in murine. The following applies: po, read-out: PD50. The method, boiled down:
as §1

The source of these data is ChEMBL document CHEMBL1133253, “Improved antibacterial activities of coumarin antibiotics bearing 5',5'-dialkylnoviose: biological activity of RU79115” (Bioorg Med Chem Lett, 2000).

Each structure is given as a SMILES string. Converted amounts (≈) assume the structure as drawn.

As to `CC(=O)NC[C@H]1CN(c2ccc(N3CCOCC3)c(F)c2)C(=O)O1` [LINEZOLID], the MIC (in general, the smallest concentration in the dilution series that meets the test's criterion for growth inhibition) worked out at 1.2 µg/mL (≈ 3.56 µM) with Mus musculus [1], 1.2 µg/mL (≈ 3.56 µM) against Mus musculus [2] and 2.5 µg/mL (≈ 7.41 µM) in the experiment with Mus musculus [3]. Further, the ED50 is 2.1 mg/kg in the experiment with Mus musculus [4]; 8.6 mg/kg in the experiment on Mus musculus [5]; 1.8 mg/kg with Mus musculus [6]; 2.4 mg/kg with Mus musculus [7]; 8.7 mg/kg in the experiment on Mus musculus [8]; 5.8 mg/kg in the experiment with Mus musculus [9]. Moreover, the results for the ED50 with Mus musculus [10] and in the experiment with Mus musculus [11] were 3 mg/kg and 4.2 mg/kg, respectively.
